core dimer inh: blocks dimerization of HCV core protein | inhibition, % at 5 µM | 300,000 tested, 0.33% active | TR-FRET GST/Flag-core106 dimerization, 1536-well;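 active means inhibition above the mean of all tested compounds plus 3 SD, set per screening campaign, cut at about 45% in these data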
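System: GST-tagged and Flag-tagged HCV core protein residues 1-106 / Input: core106 proteins, GST 13.5 nM and Flag 17 nM / Buffer or medium: KF-containing HEPES buffer, pH 7.45, DTT, CHAPS, BSA / Probe or stimulus: Eu-anti-GST and XL665-anti-Flag labelled anti-tag antibodies / Schedule: 4 h, 22.5 °C incubation / Technique: TR-FRET 671 and 617 nm emission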
TAAR1 agonist: human TAAR1 agonism | 360,000 tested, 0.99% active | activation, % at 3 µM | CHO RD-HGA16 TAAR1, Fluo-8 calcium fluorescence; vehicle wells 0%, saturating PEA agonist 100% | Q96RJ0;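 active means activation above the mean activation of all test compounds in the run plus 3 SD, cut at about 38% in these data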
Target sequence (Q96RJ0 whole entry, looked up): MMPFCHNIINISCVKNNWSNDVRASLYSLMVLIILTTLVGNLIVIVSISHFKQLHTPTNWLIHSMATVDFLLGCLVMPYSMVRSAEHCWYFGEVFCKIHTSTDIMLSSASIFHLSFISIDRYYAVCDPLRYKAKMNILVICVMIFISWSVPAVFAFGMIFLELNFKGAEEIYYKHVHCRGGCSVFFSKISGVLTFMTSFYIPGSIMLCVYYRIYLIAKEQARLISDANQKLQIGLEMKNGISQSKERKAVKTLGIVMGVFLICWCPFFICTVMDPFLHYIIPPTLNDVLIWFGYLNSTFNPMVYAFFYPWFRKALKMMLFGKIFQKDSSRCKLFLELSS
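test system = CHO RD-HGA16 cells carrying human TAAR1 plus Gα16 | schedule = 17-24 h seeding, 75 min 37 °C dye, 30 min RT | compound dosing = 3 µM single concentration | control set = DMSO and PEA EC100 | replicates = n 1 | signal = Fluo-8 fluorescence, 5 s baseline then 140 s kinetic read | measure = percent activation vs PEA EC100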
HCV NS3 hel inh: inhibitors of Hepatitis C virus NS3 helicase | 290,000 tested, 0.56% active | NS3 helicase DNA unwinding, Cy5 molecular beacon fluorescence | inhibition, % at 10.9 µM;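 active means inhibition above the mean of all tested compounds plus 3 SD, set per campaign, cut at about 35% in these data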
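System: Hepatitis C virus NS3 helicase domain fragment enzyme | Reagent: Annealed dual-labelled DNA beacon duplex, ATP-started | Compound dosing: 10.9 µM single point, 0.8% DMSO | Incubation: 1 h reaction at 25 °C, ATP-initiated | Technique: Cy5 fluorescence | Evaluation: Percent inhibition from t60/t0 fluorescence ratio | Benchmarks: Low DMSO, high thioflavine S at 110 µM | Replication: Singlicate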
TAAR1 antagonist: human TAAR1 antagonism; Q96RJ0; CHO RD-HGA16 TAAR1, Fluo-8 calcium fluorescence, antagonist; inhibition, % at 3 µM; 360,000 tested, 1.5% active;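 active means inhibition above a per-plate cutoff, the mean inhibition of test compounds on that plate plus 3 SD, cut at about 49% in these data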
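Assay system: CHO-derived RD-HGA16 cells stably expressing human TAAR1 plus Gα16. Timing: 140 s kinetic read after compound, 140 s after agonist. Technique: kinetic Fluo-8 calcium fluorescence measurement. Measure: % inhibition of agonist calcium response.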
rCAG RNA binder: r(CAG) repeat RNA binding. TO-PRO-1 dye displacement fluorescence. inhibition, % at 3 µM. 370,000 tested, 1.3% active;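 active means inhibition above the plate cutoff, the mean of all test compounds on that plate plus 3 SD, cut at about 35% in these data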;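 further: higher means more dye released from RNA so lower well fluorescence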
TAAR1 ag conf: confirmation of human TAAR1 agonists. shares compounds with TAAR1 agonist. CHO RD-HGA16 TAAR1, Fluo-8 calcium fluorescence; scaled: DMSO 0%, maximal phenethylamine 100%. activation, % at 3 µM. 2,400 tested, 82% active;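 active means activation above a cutoff set at the run's mean compound activation plus 3 SD, cut at about 39% in these data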
Ga16 ag counter: nonselective agonism, TAAR1 counter-screen. activation, % at 3 µM. shares compounds with TAAR1 agonist. AID 651787. 2,400 tested, 50% active. CHO-Ga16 parental, Fluo-8 calcium fluorescence; normalized to maximal ATP response, DMSO zero;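 active means activation above the run cutoff, the mean activation over all tested wells plus 3 SD, cut at about 12% in these data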
TAAR1 desens: counter-screen for human TAAR1 agonists: agonists that desensitize TAAR1. shares compounds with TAAR1 agonist. CHO RD-HGA16 hTAAR1, Fluo-8 calcium, beta-PEA response inhibition. inhibition, % at 3 µM. 2,400 tested, 46% active;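 active means inhibition above the run cutoff, the mean inhibition of all test compounds plus 3 SD, cut at about 49% in these data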;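 further: beta-PEA stimulus applied at its EC80; loss of beta-PEA calcium signal after compound pretreatment read as receptor desensitization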
Ga16 nonsel ant: nonselective Ga16 antagonist in TAAR1 agonist counter-screen; shares compounds with TAAR1 agonist; CHO-Ga16 ATP-induced calcium, Fluo-8 fluorescence; inhibition, % at 3 µM; 2,400 tested, 39% active; AID 651952;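 active means inhibition above the plate's mean compound inhibition plus 3 SD, computed per plate, cut at about 22% in these data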
Hits are given with their value; . = inactive; / = no result given. Hits are enriched below; roughly 3.7% of the tested compounds scored in any of these assays.

SMILES | core dimer inh | TAAR1 agonist | HCV NS3 hel inh | TAAR1 antagonist | rCAG RNA binder | TAAR1 ag conf | Ga16 ag counter | TAAR1 desens | Ga16 nonsel ant
O=C(NCCc1ccccc1)c1cc(-c2ccco2)on1 | . | 47 | . | . | . | 44 | . | . | .
CN(C)CCCOc1ccc(C(C)(C)c2ccccc2)cc1 | . | 75 | . | . | . | 45 | . | . | .
COC(=O)[C@]12C[C@H](CC(=O)N3CCSCC3)C(=O)N(Cc3ccccc3)C1=C[C@H](COCc1ccccc1)O[C@@H]2C | / | / | / | / | . | / | / | / | /
COc1cccc(-c2cc(C(C)=O)c3n(c2=O)CCC3)c1OC | / | / | / | / | . | / | / | / | /
COc1ccc(-c2csc(NC(=O)Cc3ccccc3F)n2)cc1OC | . | . | . | . | . | / | / | / | /
O[C@@H](Cc1ccccc1)[C@@H](/C=C/c1ccccc1)NCCc1ccccc1 | / | 53.4 | / | . | . | 90.1 | 18.4 | . | 23.6
Cc1ccc(S(=O)(=O)/N=C2/NC(=O)/C(=C\c3cc(Br)cc(Br)c3O)S2)cc1 | / | / | . | / | / | / | / | / | /
CC(NCc1ccc(OCc2ccc(Cl)cc2)cc1)C(O)c1ccccc1 (configuration not stated) | . | 52 | . | . | . | 39 | 27 | 49 | 40
CC(=O)N1CCCN(C(=O)CN2C(=O)CC(C)(C)S(=O)(=O)c3ccccc32)CC1 | / | / | / | / | . | / | / | / | /
COc1ccc(NC(=O)N2CCN(c3cccc(C(F)(F)F)c3)CC2)cc1 | . | 89.1 | . | 94.4 | . | . | . | . | 24.3
CC(C)[C@H](NC(=O)C1CCCC1)C(=O)N1CCC[C@H]1C(=O)NCCc1ccccc1Cl | / | 87 | / | 75 | . | 85 | . | 87 | .
CCCCCCCCN1C(=O)[C@@H](CC(=O)NCCCN2CCCC2=O)C[C@@]2(C(=O)OC)C1=C[C@H](COCc1ccccc1)O[C@@H]2C | / | / | / | / | . | / | / | / | /
COc1cc(OC)cc(C(=O)Nc2ccc(S(=O)(=O)Nc3ccccn3)cc2)c1 | . | . | . | . | . | / | / | / | /
Cc1ccc(-c2c(C(=O)N/N=C/c3ccc(OC(C)C)cc3)nnn2-c2nonc2N)cc1 | . | 130.5 | . | 70.2 | . | 124.7 | 94.3 | 57.2 | 45.6
COc1ccc(-c2nnc(SCC(=O)N/N=C(\C)c3ccc(-c4ccccc4)cc3)n2-c2ccc(C)cc2)cc1 | / | / | / | / | . | / | / | / | /
O=C(NCCc1ccccc1)OCc1cn(Cc2ccc(F)c(F)c2)nn1 | / | / | / | / | . | / | / | / | /
COC(=O)c1ccc(COc2ccc(-c3nn[nH]n3)cc2)cc1 | . | 50.7 | . | . | . | . | . | . | .
CC(C)[C@H](NC(=O)c1ccccc1)C(=O)N1CCC[C@H]1C(=O)NCc1ccccc1 | / | . | / | . | . | / | / | / | /
O=C(C(=O)N1CCc2ccccc2C1)c1cn(CC(=O)N2CCCCC2)c2ccccc12 | . | 80.1 | . | 70.2 | . | 102.0 | . | 86.2 | .
Cc1ccccc1OCCC(=O)Nc1cc(S(=O)(=O)N2CCCCC2)ccc1N1CCN(C)CC1 | / | 89.6 | / | 49.3 | . | 105.4 | 73.4 | 78.4 | 58.8
O=C(N[C@H](C(=O)N1CCC[C@H]1C(=O)NCCc1ccccc1Cl)c1ccccc1)c1ccc(Cl)c(Cl)c1 | / | . | / | . | . | / | / | / | /
Cc1nc2c(OCc3ccc(F)cc3)cccn2c1N(C)C(=O)CCC1CCCC1 | / | . | / | . | . | / | / | / | /
O=C(Nc1ccncc1)Nc1ccc(F)cc1F | . | 47 | . | . | . | 71 | . | . | .
CNC(=S)N/N=C/c1ccccc1Cl | . | . | . | . | . | / | / | / | /
CC1(C)CC(=O)C(C(=O)/C=C/NCCc2ccccc2)C(=O)C1 | . | 86.9 | . | 92.3 | . | 109.3 | . | 93.1 | .
SMILES | core dimer inh | TAAR1 agonist | HCV NS3 hel inh | TAAR1 antagonist | rCAG RNA binder | TAAR1 ag conf | Ga16 ag counter | TAAR1 desens | Ga16 nonsel ant
O=C1N(Cc2ccccc2)c2ccccc2C12CCCc1oc(CCc3ccccc3)nc12 (configuration not stated) | / | / | / | / | . | / | / | / | /
CCc1ccc(/C=N/NC(=O)c2nnn(-c3nonc3N)c2C(C)C)cc1 | . | 132.9 | . | 80.2 | . | 133.6 | 101.3 | 96.1 | 59.2
ClC(/C=N/n1cnnc1)=C/c1ccccc1 | . | 76 | . | . | . | 62 | 30 | . | .
Cc1ccc(C)c(NC(=O)c2cc(-c3ccc(Cl)cc3)nc3ccccc23)c1 | / | / | / | / | . | / | / | / | /
O=C(COC(=O)CCC1CCCC1)Nc1ccc(Cl)cn1 | . | 46 | . | . | . | . | . | . | .
CCN(CC)C(=O)CC[C@H]1CC[C@]2(CCCN(c3ccccc3)C2)O1 | / | / | / | / | . | / | / | / | /
COc1ccc(NC(=O)N2CCc3ccccc3C2)cc1 | / | 51.7 | . | . | . | 46.7 | . | . | .
CCC(CC)NC(=O)CON=C1c2ccccc2-c2ccccc21 | . | 43 | . | . | . | . | . | . | .
O=C(O)CCN1C(=O)/C(=C\c2ccc(OCc3ccccc3)c(OCc3ccccc3)c2)SC1=S | . | . | . | . | . | / | / | / | /
C/C(=N\NC(=O)c1cc(-c2ccccc2)nc2ccccc12)c1ccc(Cl)cc1 | / | / | / | / | . | / | / | / | /
COc1cc(CNc2ncnc3c2ncn3[C@H]2CN(CCc3ccccc3)C[C@@H](CO)O2)cc(OC)c1OC | / | 59 | / | . | . | 64 | . | . | .
Cc1sc(NC(=O)c2ccco2)c(C(c2cccnc2)N2CCC(C)CC2)c1C (configuration not stated) | . | 62.1 | . | . | . | 54.3 | 21.7 | . | 23.0
N/C(Cc1cccc2ccccc12)=N\OC(=O)COc1ccccc1 | . | 54 | . | . | . | 61 | . | . | .
CCCNS(=O)(=O)c1ccc(Oc2ncc(C(F)(F)F)cc2Cl)cc1 | . | 53 | . | . | . | 40 | 23 | . | .
CCC1(c2ccc(F)cc2)NC(=O)N(CC(=O)Nc2ccccc2Cl)C1=O (configuration not stated) | . | 80 | . | . | . | 72 | 36 | . | .
COc1cc(N=c2ssnc2Cl)c(OC)cc1Cl | . | 58.6 | . | . | . | 49.1 | 38.1 | . | 32.8
Cc1ccc(NC(=O)N2CCc3ccccc3C2)cc1 | . | 68.0 | . | . | . | 42.8 | . | . | .
CCc1cc(Cn2nc(-c3ccccc3)cc2C(=O)NCCOC)on1 | . | . | / | . | . | / | / | / | /
CCN(CC)CCCNC(=O)CC1Oc2ccccc2NC1=O (configuration not stated) | / | / | / | / | . | / | / | / | /

Assay outcomes (PubChem)
